ChEMBL document CHEMBL5214934, “A simplified analog of debromoaplysiatoxin lacking the B-ring of spiroketal moiety retains protein kinase C-binding and antiproliferative activities” (Bioorg Med Chem, 2022)
Calls of active or inactive are those of the source. The calls are words filed in the database; no cut-off is given here.

Experiments:
[1] = target: Protein kinase C alpha type (Homo sapiens, UniProt P17252); test: Inhibition of [3H]-PDBu binding to PKCalpha C1A domain (unknown origin) by competitive binding assay
Summary of the method: (§1)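 Synthetic PKCα-C1A (40 nM) or PKCδ-C1B (13.8 nM) peptide in 50 mM Tris-maleate (pH 7.4 at 4 °C). Mixture contained 20 nM [3H]PDBu (13.92 Ci/mmol), 50 µg/mL dioleoylphosphatidylserine, 3 mg/mL bovine γ-globulin and graded ligand. IC50 by logit analysis; Ki by Goldstein–Barrett equation from IC50 and [3H]PDBu Kd. Two independent experiments, triplicates each; log-scale mean with 95% CI.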

[2] = target: Protein kinase C delta type (Homo sapiens, UniProt Q05655); test: Inhibition of [3H]-PDBu binding to PKCdelta C1B domain (unknown origin) by competitive binding assay; summary of the method: as §1
Homo sapiens = species on record: Homo sapiens; test: Ratio Ki for inhibition of [3H]-PDBu binding to PKCalpha C1A domain (unknown origin) to Ki for inhibition of [3H]-PDBu binding to PKCdelta C1B domain (unknown origin)
[3] = Antiproliferative activity against human HBC4 cells after 48 hrs by SRB assay; assay type: functional; details: HBC4, read-out: pGI50 (converted)
Summary of the method: (§2)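 Part of a 39-line human cancer cell panel. Cells plated in RPMI 1640 with 5% FBS and left to attach overnight, then exposed to compound at 10^-8 to 10^-4 M for 48 h. Growth measured by sulforhodamine B staining, absorbance at 525 nm, with a time-0 reading. % growth calculated against control from duplicate points. GI50 is the concentration giving 50% growth inhibition versus untreated control.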

MDA-MB-231 = test: Antiproliferative activity against human MDA-MB-231 cells after 48 hrs by SRB assay; assay type: functional; details: MDA-MB-231, read-out: pGI50 (converted); summary of the method: as §2
SF-295 = test: Antiproliferative activity against human SF-295 cells after 48 hrs by SRB assay; assay type: functional; details: SF-295, read-out: pGI50 (converted); summary of the method: as §2
HCC 2998 = test: Antiproliferative activity against human HCC 2998 cells after 48 hrs by SRB assay; assay type: functional; details: HCC 2998, read-out: pGI50 (converted); summary of the method: as §2
NCI-H460 = test: Antiproliferative activity against human NCI-H460 cells after 48 hrs by SRB assay; assay type: functional; summary of the method: as §2
A549 = test: Antiproliferative activity against human A549 cells after 48 hrs by SRB assay; assay type: functional; details: A549, read-out: pGI50 (converted); summary of the method: as §2
DMS-273 = test: Antiproliferative activity against human DMS-273 cells after 48 hrs by SRB assay; assay type: functional; details: DMS-273, read-out: pGI50 (converted); summary of the method: as §2
OVCAR-5 = test: Antiproliferative activity against human OVCAR-5 cells after 48 hrs by SRB assay; assay type: functional; details: OVCAR-5, read-out: pGI50 (converted); summary of the method: as §2
St-4 = test: Antiproliferative activity against human St-4 cells after 48 hrs by SRB assay; assay type: functional; details: St-4, read-out: pGI50 (converted); summary of the method: as §2
MKN-45 = test: Antiproliferative activity against human MKN-45 cells after 48 hrs by SRB assay; assay type: functional; summary of the method: as §2

Chain of Protein kinase C delta type (Q05655 whole entry, the tested form may be a part): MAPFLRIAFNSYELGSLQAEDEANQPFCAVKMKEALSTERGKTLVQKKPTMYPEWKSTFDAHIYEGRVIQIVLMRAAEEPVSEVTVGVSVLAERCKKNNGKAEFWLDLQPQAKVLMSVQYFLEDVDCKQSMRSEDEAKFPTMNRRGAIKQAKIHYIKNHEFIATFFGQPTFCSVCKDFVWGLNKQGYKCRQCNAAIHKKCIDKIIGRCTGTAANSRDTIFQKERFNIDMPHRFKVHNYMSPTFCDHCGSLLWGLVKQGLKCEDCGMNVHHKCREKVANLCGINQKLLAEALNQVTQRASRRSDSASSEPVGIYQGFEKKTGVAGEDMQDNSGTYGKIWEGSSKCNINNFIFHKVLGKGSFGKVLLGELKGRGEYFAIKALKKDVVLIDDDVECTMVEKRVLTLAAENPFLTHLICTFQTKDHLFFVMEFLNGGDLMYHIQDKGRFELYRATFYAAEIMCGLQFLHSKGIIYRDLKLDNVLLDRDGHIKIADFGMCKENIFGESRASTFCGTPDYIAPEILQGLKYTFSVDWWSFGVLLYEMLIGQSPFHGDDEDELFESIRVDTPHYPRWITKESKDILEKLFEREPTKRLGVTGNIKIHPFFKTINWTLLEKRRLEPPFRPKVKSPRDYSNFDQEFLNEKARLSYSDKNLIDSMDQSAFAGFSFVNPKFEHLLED

Compound | Ki [1] [µM] | Ki [2] [µM] | Ratio Ki (Homo sapiens) | GI50 [3] [µM] | GI50 (MDA-MB-231) [µM] | GI50 (SF-295) [µM] | GI50 (HCC 2998) [µM] | GI50 (NCI-H460; NCI-H460, read-out: pGI50 (converted)) [µM] | GI50 (A549) [µM] | GI50 (DMS-273) [µM] | GI50 (OVCAR-5) [µM] | GI50 (St-4) [µM] | GI50 (MKN-45; MKN-45, read-out: pGI50 (converted)) [µM] | Activity (NCI-H460) | Activity (MKN-45)
CC1(C)CC[C@@H]2CC(=O)O[C@@H](CO)CC(=O)O[C@H](CCCCCCc3ccccc3)C[C@@H]1O2 | 0.088 | 0.017 | 5.2 | < 10 | < 10 | < 10 | < 10 | < 10 | < 10 | < 10 | < 10 | < 10 | < 10 |  | 
CC1(C)CC[C@@H]2CC(=O)O[C@@H](CO)CC(=O)O[C@@H]3C[C@@H](CCCCc4ccccc4)O[C@@]1(C3)O2 |  |  | 12 |  |  |  |  |  |  |  |  |  |  |  | 
CC(C)[C@@]12C[C@@H](C[C@@H](CCCCc3ccccc3)O1)OC(=O)C[C@H](CO)OC(=O)CCO2 | 0.1 | 0.13 | 0.8 |  |  |  |  |  |  |  |  |  |  | Active | Active
